The text below walks through data of PMC3263943 (Bioscience Reports, 2011).

As usually defined, the Kd is the concentration at which binding is half-saturated.

One experiment deals with human CaM (calmodulin) (Homo sapiens, UniProt P0DP23). Description: Native gel titration of CaM with peptide. Particulars: presence of calcium ions; from Kd,app by native gel densitometry. The format is binding. In short, it runs like this: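 Bacterially expressed CaM (E. coli Rosetta (DE3), calcium-dependent phenyl-Sepharose purification) held at 35 μM, calcium present, with synthetic IQ-motif peptide at 18–350 μM; incubated 1 h at 22°C. Native 15% polyacrylamide gel in Tris/glycine pH 8.8, Coomassie-stained. Fraction bound = complex band/(complex + free CaM), background-corrected densitometry. Means of three independent experiments fitted to hyperbolic binding equation; Kd,app ± S.E.M. from fit.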

A further experiment addresses human calmodulin (human) (UniProt P0DP23). Briefly: native gel or EMSA. On the technique in general: In EMSA bound probe runs differently from free probe, usually more slowly.

In the case of Ac-KNVNSIVKIQAFFRARKAQDDYR-NH2 [3IQ4], at human CaM (calmodulin), the “Ranking of affinity for CaM” value is recorded as “followed by 3IQ4”.
In the experiment with human calmodulin (human), “3IQ2, peptide of the second IQ-motif of human IQGAP3” registered a Kd of 27 µM.
Same read-out and setting: with “3IQ3, peptide of the third IQ-motif of human IQGAP3” the figure was 76 µM.
In the experiment with human calmodulin (human), “3IQ4, peptide of the fourth IQ-motif of human IQGAP3” registered a Kd of 65 µM.
